In the library only some 1.5% were active in any assay of this set; here they are far more common.
APJ ag: agonists of human APJ apelin receptor. P35414. CHO-K1 APJ PathHunter beta-arrestin, luminescence; 0% DMSO wells, 100% apelin. activation, % at 20 µM. 330,000 tested, 0.11% active. AID 2520;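 active means activation more than six SD over the plate average, tested at 20 µM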
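system = engineered CHO-K1 APJ arrestin reporter cells | input = 1000 cells per well | timing = overnight seeding, 90 min compound at 25 °C, 1 h detection | measured by = enzyme-fragment complementation luminescence | read-out = beta-arrestin recruitment to APJ as agonist activity, luminescent signal | control set = negative DMSO alone, positive Apelin-13 at 10 nM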
m5-HT2A agonist: agonists of mouse serotonin 5-HT2A receptor (HTR2A) | P35363 | CHO-K1 mHTR2A beta-arrestin complementation, luminescence; percent of 30 µM serotonin response | activation, % at 7.6 µM | 360,000 tested, 0.66% active | AID 624169;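 active means activation above a run cutoff, the mean activation of all tested compounds plus 3 SD, cut at about 14% in these data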
CCR6 antag: blocks CCL20-driven beta-arrestin recruitment at human CCR6. CHO-K1 CCR6 PathHunter beta-arrestin, luminescence, CCL20-stimulated. inhibition, % at 20 µM. P51684. 340,000 tested, 0.49% active;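 active means compounds whose inhibition of the agonist-driven luminescence signal at 20 µM reaches about 50%, limit read from the data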;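 further: cells stimulated with CCL20 at 14 nM final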
NTR1 ag: agonists of human neurotensin receptor NTR1. P30989. NTR1-U2OS beta-arrestin-GFP spot imaging, agonist mode. activation, % at 20 µM. 330,000 tested, 0.17% active. AID 493036;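 active means activation at or above 40% of the spot to cytoplasm intensity ratio, with at least 20 cells analyzed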
Target sequence (P30989 whole entry, looked up): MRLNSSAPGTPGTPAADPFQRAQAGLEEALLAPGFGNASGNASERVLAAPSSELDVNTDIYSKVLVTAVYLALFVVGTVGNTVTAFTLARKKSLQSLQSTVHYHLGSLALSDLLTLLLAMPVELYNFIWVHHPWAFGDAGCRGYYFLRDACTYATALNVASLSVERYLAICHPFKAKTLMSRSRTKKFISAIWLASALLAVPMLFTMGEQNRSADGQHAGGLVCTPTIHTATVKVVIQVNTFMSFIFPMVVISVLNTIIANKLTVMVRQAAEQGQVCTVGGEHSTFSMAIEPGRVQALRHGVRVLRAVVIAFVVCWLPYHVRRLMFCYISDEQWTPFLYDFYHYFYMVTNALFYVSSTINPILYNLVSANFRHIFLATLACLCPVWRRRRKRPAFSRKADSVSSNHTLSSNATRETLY
CXCR6 inh: CXCR6 (human) receptor inhibition; CHO-K1 PathHunter CXCR6 beta-arrestin, luminescence; inhibition, % at 20 µM; 360,000 tested, 0.36% active; AID 602244; in the data active means inhibition above about 34%, passing the limit was not always enough;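 further: antagonist mode with CXCL16 agonist at 10 nM final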
APJ antagonist: APJ receptor antagonism; P35414; 330,000 tested, 0.32% active; inhibition, % at 20 µM; CHO-K1 APJ beta-arrestin complementation, luminescence; AID 2521;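 active means inhibition above about 40% at 20 µM, limit read from the data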;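 further: cells challenged with 10 nM apelin-13 agonist together with compound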
NTR1 ag confirm: confirmation of agonists of human NTR1; shares compounds with NTR1 ag; NTR1-U2OS beta-arrestin-GFP translocation imaging; activation, % at 20 µM; 480 tested, 38% active; AID 504550;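 active means mean activation at 20 µM of at least 40%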
A number is an active result.

For CC(=O)Nc1ccc(Nc2nc(C)c([N+](=O)[O-])c(Nc3ccccc3)n2)cc1 the results were APJ ag inactive, m5-HT2A agonist inactive, CCR6 antag inactive, NTR1 ag 46, CXCR6 inh inactive, APJ antagonist inactive and NTR1 ag confirm inactive.
CCN(CCNCC(O)COc1ccccc1C(C)C)c1cccc(C)c1 (centres undefined) was read as APJ ag inactive, m5-HT2A agonist inactive, CCR6 antag inactive, NTR1 ag 53.5, CXCR6 inh inactive, APJ antagonist inactive and NTR1 ag confirm inactive.
O=C1C=CC(=O)N1c1cccc(-c2ccccc2)c1 was read as APJ ag inactive, m5-HT2A agonist inactive, CCR6 antag 76, NTR1 ag inactive, CXCR6 inh 72 and APJ antagonist inactive.
Screening O=C(COC(=O)c1cccc(Br)c1)Nc1ccc2[nH]c(=O)[nH]c2c1 returned APJ ag inactive, m5-HT2A agonist inactive, CCR6 antag inactive, NTR1 ag inactive, CXCR6 inh inactive and APJ antagonist inactive.
Screening O=C1NC[C@@H](Cc2cccc3ccccc23)N(CCCCC2CCCCC2)C1=O returned APJ ag inactive, m5-HT2A agonist inactive, CCR6 antag inactive, NTR1 ag 40.9, CXCR6 inh inactive, APJ antagonist inactive and NTR1 ag confirm inactive.
Cc1cc(N2CCN(C)CC2)ccc1NC(=O)c1cccc(S(=O)(=O)N2CCc3ccccc3C2)c1 was read as APJ ag inactive, m5-HT2A agonist inactive, CCR6 antag inactive, NTR1 ag 42, CXCR6 inh inactive, APJ antagonist inactive and NTR1 ag confirm inactive.
Screening Cc1c(N=C2C=C(Br)C(=O)C(Br)=C2)c(=O)n(-c2ccccc2)n1C returned APJ ag inactive, m5-HT2A agonist inactive, CCR6 antag inactive, NTR1 ag inactive, CXCR6 inh inactive and APJ antagonist inactive.
For CC(=NNc1nc2ccccc2s1)c1ccncn1 the results were m5-HT2A agonist inactive, CCR6 antag 54.1 and CXCR6 inh 45.3.
For O=C(COC(=O)c1ccc(OC(F)(F)F)cc1)NCCN1C(=O)CSC1=O the results were APJ ag inactive, m5-HT2A agonist inactive, CCR6 antag inactive, NTR1 ag inactive, CXCR6 inh inactive and APJ antagonist inactive.
Screening COc1ccc(C2(C(=O)Nc3ccc(C)c(C)c3)CCOCC2)cc1 returned APJ ag inactive, m5-HT2A agonist inactive, CCR6 antag inactive, NTR1 ag inactive, CXCR6 inh inactive and APJ antagonist inactive.
For O=C1c2cc(CO)cc(O)c2C(=O)c2c(O[C@@H]3OC(CO)[C@@H](O)[C@@H](O)[C@@H]3O)cccc21 (some centres undefined) the results were APJ ag inactive, m5-HT2A agonist inactive, CCR6 antag inactive, NTR1 ag inactive, CXCR6 inh inactive and APJ antagonist inactive.
`CCOC(=O)C(=O)Nc1ncc(Cl)s1` gave APJ ag inactive, m5-HT2A agonist inactive, CCR6 antag inactive, NTR1 ag inactive, CXCR6 inh inactive and APJ antagonist inactive.
Screening O=C(O)CCC(=O)N1CCN(c2cccc(Cl)c2)CC1 returned APJ ag inactive, m5-HT2A agonist inactive, CCR6 antag inactive, NTR1 ag inactive, CXCR6 inh inactive and APJ antagonist inactive.
`C[C@H](NC(=O)c1[nH]cnc1C(=O)Nc1ccc(Cl)cc1)C(=O)OC(C)(C)C` gave APJ ag inactive, m5-HT2A agonist inactive, CCR6 antag inactive, NTR1 ag 41.4, CXCR6 inh inactive, APJ antagonist inactive and NTR1 ag confirm inactive.
Screening CC1C/C(=C/c2ccccn2)C(=O)/C(=C/c2ccccn2)C1 (centres undefined) returned APJ ag inactive, m5-HT2A agonist inactive, CCR6 antag inactive, NTR1 ag inactive, CXCR6 inh inactive and APJ antagonist inactive.
COc1cccc(CNC(=O)CCCc2c[nH]c3ccccc23)c1 was read as APJ ag inactive, m5-HT2A agonist inactive, CCR6 antag inactive, NTR1 ag inactive, CXCR6 inh inactive and APJ antagonist inactive.
`Cc1ccnc(NS(=O)(=O)c2ccc(NC(=O)C3CCCCC3)cc2)n1` gave APJ ag inactive, m5-HT2A agonist inactive, CCR6 antag inactive, NTR1 ag inactive, CXCR6 inh inactive and APJ antagonist inactive.

Source: PubChem (several laboratories)
